5 compounds from ChEMBL document CHEMBL1157570, “Development of potent and selective inhibitors of ecto-5'-nucleotidase based on an anthraquinone scaffold” (J Med Chem, 2010) can be followed below.

The target of experiment [1] is T1, Ectonucleoside triphosphate diphosphohydrolase 2 (Rattus norvegicus, UniProt O35795).
T1 sequence (O35795 whole entry): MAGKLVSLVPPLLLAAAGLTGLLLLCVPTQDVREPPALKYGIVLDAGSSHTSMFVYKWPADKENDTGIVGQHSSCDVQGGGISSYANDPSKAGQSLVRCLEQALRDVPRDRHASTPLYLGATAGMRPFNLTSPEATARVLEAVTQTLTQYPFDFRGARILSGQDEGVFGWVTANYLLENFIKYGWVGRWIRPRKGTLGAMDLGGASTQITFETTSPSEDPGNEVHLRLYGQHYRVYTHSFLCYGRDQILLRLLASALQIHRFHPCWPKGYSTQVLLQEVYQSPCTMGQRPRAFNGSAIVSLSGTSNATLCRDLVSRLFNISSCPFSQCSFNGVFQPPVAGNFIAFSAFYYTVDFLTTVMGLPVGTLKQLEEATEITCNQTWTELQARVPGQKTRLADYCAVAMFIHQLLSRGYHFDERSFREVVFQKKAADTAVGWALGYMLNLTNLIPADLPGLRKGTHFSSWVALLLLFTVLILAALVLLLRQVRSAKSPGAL
As to the kind of experiment: Inhibition of rat NTPdase2 by capillary electrophoresis method.

The target of experiment [2] is T2, Ectonucleoside triphosphate diphosphohydrolase 1 (Rattus norvegicus, UniProt P97687).
T2 sequence (P97687 whole entry): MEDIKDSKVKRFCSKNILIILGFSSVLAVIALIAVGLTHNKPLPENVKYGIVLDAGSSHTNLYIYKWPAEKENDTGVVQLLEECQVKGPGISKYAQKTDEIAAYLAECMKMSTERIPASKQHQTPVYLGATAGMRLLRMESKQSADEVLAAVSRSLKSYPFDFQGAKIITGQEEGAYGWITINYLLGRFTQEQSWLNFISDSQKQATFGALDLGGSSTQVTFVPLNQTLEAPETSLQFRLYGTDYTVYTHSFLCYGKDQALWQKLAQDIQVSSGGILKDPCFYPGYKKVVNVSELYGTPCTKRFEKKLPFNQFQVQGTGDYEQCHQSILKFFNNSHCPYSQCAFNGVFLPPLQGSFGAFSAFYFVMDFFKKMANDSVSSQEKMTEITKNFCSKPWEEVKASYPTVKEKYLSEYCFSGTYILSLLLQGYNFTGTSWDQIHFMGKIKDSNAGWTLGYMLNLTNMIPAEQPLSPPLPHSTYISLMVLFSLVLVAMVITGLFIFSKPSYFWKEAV
Kind of experiment: Inhibition of rat NTPdase1 by capillary electrophoresis method.

For the next experiment, the target named is P2Y purinoceptor 2 (Homo sapiens, UniProt P41231). As to the kind of experiment: Antagonist activity at human P2Y2 receptor expressed in astrocytoma cells assessed as inhibition of intracellular calcium mobilization. It counts as functional, cell-based. A digest of the protocol:
(§1)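 Astrocytoma cells stably expressing the receptor, loaded with Fura-2 AM. Cells preincubated with test agent for at least 20 min, then challenged with 1 μM UTP (P2Y2), 3 μM UTP (P2Y4) or 3 μM UDP (P2Y6). Ca2+ fluorescence read at ex 320/em 520 nm. Full curves (7-8 concentrations over 3 log units) run when inhibition exceeded 40% at 10 μM. Three experiments, each in triplicate.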

The target of experiment [3] is T3, Nucleoside triphosphate diphosphohydrolase 3 (Rattus norvegicus, UniProt A6I415).
T3 sequence (A6I415 whole entry): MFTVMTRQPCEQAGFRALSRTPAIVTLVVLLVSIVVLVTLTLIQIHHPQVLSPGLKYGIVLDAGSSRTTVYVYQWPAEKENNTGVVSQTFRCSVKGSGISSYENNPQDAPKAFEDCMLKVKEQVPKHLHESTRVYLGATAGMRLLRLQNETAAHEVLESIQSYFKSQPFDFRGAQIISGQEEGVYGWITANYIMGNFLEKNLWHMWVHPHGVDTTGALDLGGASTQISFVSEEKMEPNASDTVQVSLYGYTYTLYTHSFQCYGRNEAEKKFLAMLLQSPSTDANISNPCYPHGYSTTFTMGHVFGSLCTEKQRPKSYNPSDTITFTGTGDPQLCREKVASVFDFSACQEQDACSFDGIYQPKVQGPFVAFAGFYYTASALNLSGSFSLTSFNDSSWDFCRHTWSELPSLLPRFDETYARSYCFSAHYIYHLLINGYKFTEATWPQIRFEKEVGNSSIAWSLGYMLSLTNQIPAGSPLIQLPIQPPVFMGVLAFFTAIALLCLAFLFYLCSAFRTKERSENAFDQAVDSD
As to the kind of experiment: Inhibition of rat NTPdase3 by capillary electrophoresis method.

The target in a further experiment is T4, 5'-nucleotidase (Rattus norvegicus, UniProt P21588).
T4 sequence (P21588 whole entry): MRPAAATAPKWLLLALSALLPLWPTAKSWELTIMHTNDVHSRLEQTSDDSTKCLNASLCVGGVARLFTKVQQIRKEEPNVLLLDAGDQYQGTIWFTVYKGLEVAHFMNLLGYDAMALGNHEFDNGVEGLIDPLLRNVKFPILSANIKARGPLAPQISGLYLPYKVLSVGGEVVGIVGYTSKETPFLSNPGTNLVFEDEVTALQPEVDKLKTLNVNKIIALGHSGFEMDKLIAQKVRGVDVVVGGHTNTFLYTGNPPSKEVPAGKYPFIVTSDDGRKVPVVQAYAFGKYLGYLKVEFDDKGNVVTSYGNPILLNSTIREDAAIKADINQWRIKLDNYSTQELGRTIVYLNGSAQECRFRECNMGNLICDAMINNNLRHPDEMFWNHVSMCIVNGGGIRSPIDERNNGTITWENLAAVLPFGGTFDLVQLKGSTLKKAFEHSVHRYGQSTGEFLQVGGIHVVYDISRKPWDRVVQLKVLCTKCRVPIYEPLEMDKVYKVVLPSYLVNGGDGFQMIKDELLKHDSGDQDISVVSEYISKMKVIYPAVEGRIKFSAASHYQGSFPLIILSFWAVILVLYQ
Kind of experiment: Inhibition of rat ecto-5'-nucleotidase expressed in Sf9 cells by capillary electrophoresis method. The procedure, abridged:
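Rat eN, GST-fused, made in Sf9 cells and purified on GSH-agarose. 500 μM AMP in Hepes pH 7.4 with Mg2+/Ca2+, 37 °C for 15 min. Adenosine measured by capillary electrophoresis at 260 nm. Inhibitor at 6-8 concentrations spanning about 3 log units. […] Three experiments, each in duplicate.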

A further experiment addresses P2Y purinoceptor 4 (Homo sapiens, UniProt P51582). Kind of experiment: Antagonist activity at human P2Y4 receptor expressed in astrocytoma cells assessed as inhibition of intracellular calcium mobilization. It counts as functional, cell-based. The procedure, abridged:
as §1
(In general: Calcium assays in cells follow changes in intracellular calcium, usually with a dye or a luminescent sensor.)

The next experiment has as its target P2Y purinoceptor 6 (Rattus norvegicus, UniProt Q63371). As to the kind of experiment: Antagonist activity at rat P2Y6 receptor expressed in astrocytoma cells assessed as inhibition of intracellular calcium mobilization. It counts as functional, cell-based. The procedure, abridged: as §1
Experiment [4] addresses T5, Ectonucleoside triphosphate diphosphohydrolase 3 (Homo sapiens, UniProt O75355).
T5 sequence (O75355 whole entry): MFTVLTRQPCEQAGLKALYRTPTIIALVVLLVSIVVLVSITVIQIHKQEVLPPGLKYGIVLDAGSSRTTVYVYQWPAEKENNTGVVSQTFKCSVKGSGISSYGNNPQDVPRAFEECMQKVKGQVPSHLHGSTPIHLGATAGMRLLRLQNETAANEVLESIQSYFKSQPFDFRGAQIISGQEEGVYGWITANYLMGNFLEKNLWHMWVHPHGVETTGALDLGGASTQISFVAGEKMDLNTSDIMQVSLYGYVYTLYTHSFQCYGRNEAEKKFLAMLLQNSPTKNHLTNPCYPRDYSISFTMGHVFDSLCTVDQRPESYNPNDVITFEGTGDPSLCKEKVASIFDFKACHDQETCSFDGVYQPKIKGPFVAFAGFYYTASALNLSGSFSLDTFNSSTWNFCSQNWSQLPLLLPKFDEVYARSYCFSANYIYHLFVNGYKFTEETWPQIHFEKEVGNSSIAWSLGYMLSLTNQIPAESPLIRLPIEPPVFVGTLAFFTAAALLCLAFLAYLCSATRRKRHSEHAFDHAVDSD
Kind of experiment: Inhibition of human NTPdase3 by capillary electrophoresis method. The procedure, abridged: (§2)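 Membrane preparations containing human NTPDase1, 2 or 3. Inhibitor added in water or 1% DMSO. Incubated 10 min at 37 °C, stopped at 99 °C for 5 min. Diluted with 20 μM UMP as internal standard, then analysed by capillary electrophoresis. Triplicates in two experiments.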

In experiment [5] the target is T6, Ectonucleoside triphosphate diphosphohydrolase 1 (Homo sapiens, UniProt P49961).
T6 sequence (P49961 whole entry): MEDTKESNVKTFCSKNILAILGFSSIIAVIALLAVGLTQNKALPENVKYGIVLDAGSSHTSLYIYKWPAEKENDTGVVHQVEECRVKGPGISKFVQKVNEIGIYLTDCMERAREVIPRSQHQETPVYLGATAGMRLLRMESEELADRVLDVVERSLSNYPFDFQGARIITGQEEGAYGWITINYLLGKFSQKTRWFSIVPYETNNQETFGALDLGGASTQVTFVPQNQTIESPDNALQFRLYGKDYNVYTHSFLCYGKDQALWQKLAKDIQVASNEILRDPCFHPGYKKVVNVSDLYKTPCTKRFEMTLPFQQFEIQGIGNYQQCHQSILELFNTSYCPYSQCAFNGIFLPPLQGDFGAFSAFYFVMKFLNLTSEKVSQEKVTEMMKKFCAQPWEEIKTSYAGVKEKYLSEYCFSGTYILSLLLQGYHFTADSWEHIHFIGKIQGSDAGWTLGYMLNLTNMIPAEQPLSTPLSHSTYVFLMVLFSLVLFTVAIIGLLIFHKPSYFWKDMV
Kind of experiment: Inhibition of human NTPdase1 by capillary electrophoresis method. The procedure, abridged:
as §2

Experiment [6] in a line: Selectivity ratio of Ki for rat ecto-5'-nucleotidase to Ki for human NTPdase1.
Experiment [7] concerns the target T7, Ectonucleoside triphosphate diphosphohydrolase 2 (Homo sapiens, UniProt Q9Y5L3).
T7 sequence (Q9Y5L3 whole entry): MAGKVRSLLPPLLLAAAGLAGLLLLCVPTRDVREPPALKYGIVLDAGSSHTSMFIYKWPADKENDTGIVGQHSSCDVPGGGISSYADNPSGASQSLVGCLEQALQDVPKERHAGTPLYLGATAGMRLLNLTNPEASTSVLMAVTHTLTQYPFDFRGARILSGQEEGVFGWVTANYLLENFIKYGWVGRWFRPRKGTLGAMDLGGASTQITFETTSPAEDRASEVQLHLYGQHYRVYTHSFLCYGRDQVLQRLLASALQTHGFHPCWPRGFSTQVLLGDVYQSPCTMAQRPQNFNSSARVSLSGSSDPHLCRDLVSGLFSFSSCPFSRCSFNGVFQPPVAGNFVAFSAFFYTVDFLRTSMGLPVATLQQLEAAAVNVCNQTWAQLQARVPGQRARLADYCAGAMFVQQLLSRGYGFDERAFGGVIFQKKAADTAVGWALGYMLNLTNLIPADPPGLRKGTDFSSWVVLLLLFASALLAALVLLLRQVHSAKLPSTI
Kind of experiment: Inhibition of human NTPdase2 by capillary electrophoresis method. The procedure, abridged:
as §2

Experiment [8] concerns the target T8, 5'-nucleotidase (Rattus norvegicus) (UniProt P21588).
T8 sequence (whole entry): T4 sequence (P21588 whole entry)
As to the kind of experiment: Inhibition of rat ecto-5'-nucleotidase expressed in Sf9 cells by competitive Michaelis-Menten plot. A digest of the protocol: (§3)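 Purified recombinant rat eN from Sf9 cells. Reaction rates measured across a range of AMP concentrations, with inhibitor absent or at 0.2, 1 or 5 μM. Adenosine formed was quantified by capillary electrophoresis at 260 nm. Km and Vmax were compared on Michaelis-Menten and Lineweaver-Burk plots to assign the inhibition mode.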

The target of experiment [9] is T8, 5'-nucleotidase (Rattus norvegicus). Kind of experiment: Inhibition of rat ecto-5'-nucleotidase expressed in Sf9 cells by competitive Lineweaver-Burke plot. The procedure, abridged:
as §3

Molecules are shown by their SMILES. Activity calls are given as the source filed them. No cut-off for these calls is given here.

P2Y purinoceptor 4, sequence (P51582 whole entry): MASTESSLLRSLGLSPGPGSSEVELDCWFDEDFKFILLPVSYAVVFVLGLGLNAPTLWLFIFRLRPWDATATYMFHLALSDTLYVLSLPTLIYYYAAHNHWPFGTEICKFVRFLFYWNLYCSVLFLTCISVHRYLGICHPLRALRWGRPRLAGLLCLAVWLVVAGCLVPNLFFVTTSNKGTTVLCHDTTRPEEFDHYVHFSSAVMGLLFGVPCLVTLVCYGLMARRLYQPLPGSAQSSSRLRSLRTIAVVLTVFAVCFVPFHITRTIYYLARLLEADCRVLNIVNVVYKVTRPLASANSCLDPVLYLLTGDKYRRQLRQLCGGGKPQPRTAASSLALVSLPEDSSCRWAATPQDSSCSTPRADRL
P2Y purinoceptor 6, sequence (Q63371 whole entry): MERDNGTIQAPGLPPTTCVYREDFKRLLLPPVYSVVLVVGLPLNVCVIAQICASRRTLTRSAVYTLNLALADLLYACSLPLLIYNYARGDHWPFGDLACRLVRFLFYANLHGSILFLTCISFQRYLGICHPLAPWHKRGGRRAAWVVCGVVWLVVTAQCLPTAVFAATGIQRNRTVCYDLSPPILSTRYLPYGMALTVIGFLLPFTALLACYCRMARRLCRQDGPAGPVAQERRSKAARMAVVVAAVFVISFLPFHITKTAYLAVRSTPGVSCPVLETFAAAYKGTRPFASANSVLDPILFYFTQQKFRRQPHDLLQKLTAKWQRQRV
P2Y purinoceptor 2, sequence (P41231 whole entry): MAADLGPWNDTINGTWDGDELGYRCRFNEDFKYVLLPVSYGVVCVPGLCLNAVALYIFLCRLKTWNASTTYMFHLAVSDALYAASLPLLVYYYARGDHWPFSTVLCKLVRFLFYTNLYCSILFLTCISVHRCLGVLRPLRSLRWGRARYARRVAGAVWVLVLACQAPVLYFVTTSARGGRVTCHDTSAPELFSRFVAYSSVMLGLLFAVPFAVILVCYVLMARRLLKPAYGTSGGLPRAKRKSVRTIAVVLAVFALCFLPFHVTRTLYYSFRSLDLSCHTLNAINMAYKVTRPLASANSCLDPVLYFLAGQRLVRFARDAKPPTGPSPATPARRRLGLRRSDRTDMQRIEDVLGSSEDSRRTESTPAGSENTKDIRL

Turning to `Nc1c(S(=O)(=O)O)cc(Nc2ccccc2)c2c1C(=O)c1ccccc1C2=O` [ACID BLUE 25], the Ki in experiment [1] was found to be 35.8 µM; in experiment [2], 49.1 µM; in experiment [3], 14.3 µM; on 5'-nucleotidase it was 15.2 µM. Further, the IC50 on P2Y purinoceptor 2 is 11 µM; on P2Y purinoceptor 4 it was 25.8 µM; on P2Y purinoceptor 6, over 10 µM.
On to `Nc1c(S(=O)(=O)O)cc(Nc2ccc3cc4ccccc4cc3c2)c2c1C(=O)c1ccccc1C2=O`, for which the Ki in [4] is over 60 µM; in [5] it was 2.59 µM; at 5'-nucleotidase it was 0.15 µM; in experiment [7] it was over 200 µM. The figures for the IC50 at P2Y purinoceptor 2, on P2Y purinoceptor 4 and at P2Y purinoceptor 6 were 10 µM, over 10 µM and over 10 µM, respectively. For the same compound, in experiment [6], the Ratio Ki stood at 17.
On to `Nc1c(S(=O)(=O)O)cc(Nc2ccc(F)cc2C(=O)O)c2c1C(=O)c1ccccc1C2=O`, for which the Ki in experiment [4] is over 60 µM; in experiment [5], over 40 µM; at 5'-nucleotidase it was 0.26 µM; in [7] it was over 200 µM. The values for the IC50 at P2Y purinoceptor 2, on P2Y purinoceptor 4 and on P2Y purinoceptor 6 were 29.9 µM, over 10 µM and 10 µM, respectively. Moreover, the Ratio Ki in experiment [6] was over 150.
As to `Nc1c(S(=O)(=O)O)cc(Nc2ccc(O)cc2)c2c1C(=O)c1ccccc1C2=O`, the figures for the IC50 at P2Y purinoceptor 2, at P2Y purinoceptor 4 and on P2Y purinoceptor 6 were 4.63 µM, 2.37 µM and 5.3 µM, respectively. Also, the results for the Ki (in [5]; on 5'-nucleotidase; in [7]) were 10.7 µM, 0.62 µM and over 200 µM, respectively.
Turning to `Nc1c(S(=O)(=O)O)cc(Nc2cccc3ccccc23)c2c1C(=O)c1ccccc1C2=O`, the inhibition constant (Ki) in [1] was over 400 µM; in experiment [2] it was over 150 µM; in experiment [3] it was 1.5 µM; on 5'-nucleotidase it was 0.53 µM. The inhibition result in experiment [8] and in [9] was “Active” each time. Besides, at P2Y purinoceptor 6, the IC50 came to 30 µM.

By Ki is commonly meant a measure of affinity in units of concentration, obtained from inhibition or displacement. For orientation: IC50 means the concentration needed to halve the response being measured.
